Assay results taken from ChEMBL document CHEMBL4229355, “Synthesis of 3'-halo-5'-norcarbocyclic nucleoside phosphonates as potent anti-HIV agents” (Eur J Med Chem, 2018).
Calls of active or inactive are those of the source. The rule behind the calls is not given here.

What was measured:
Zika virus = experiment: Antiviral activity against Zika virus; type: functional, organism-based
[1] = Cytotoxicity against human PBMC assessed as reduction in cell growth after 7 days by MTT assay; type: cell-based
In short: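 Percent cell viability plotted against compound concentration and fitted to quadratic curves; CC₅₀ is the concentration reducing cell growth by 50%.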

dengue virus type 2 = experiment: Antiviral activity against Dengue virus 2; type: functional, organism-based
[2] = system: Human immunodeficiency virus 1; experiment: Antiviral activity against HIV1 LAI infected in PHA-P activated human PBMC assessed as reduction in viral replication preincubated with cells for 30 mins followed by viral infection and measured at day 7 post infection by reverse transcriptase activity-based assay; type: functional, organism-based; conditions: Human immunodeficiency virus 1, LAI
In short: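 PHA-P-activated PBMCs (1.5 × 10⁵ cells) pre-treated 30 min with increasing compound concentrations, then infected with HIV-1 LAI at 100 TCID₅₀; supernatants harvested day 7 post-infection and stored at −20 °C. Percent inhibition of RT activity plotted against concentration and fitted to quadratic curves to give EC₅₀. Mean from 3 blood donors.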

Chikungunya virus = experiment: Antiviral activity against Chikungunya virus; type: functional, organism-based
Human alphaherpesvirus 1 = experiment: Antiviral activity against HSV-1; type: functional, organism-based
Human alphaherpesvirus 2 = experiment: Antiviral activity against HSV-2; type: functional, organism-based

| SMILES | Activity (Zika virus) | CC50 at 168 h [1] [µM] | Activity (dengue virus type 2) | EC50 [2] [µM] | Activity (Chikungunya virus) | Activity (Human alphaherpesvirus 1) | Activity (Human alphaherpesvirus 2) |
| --- | --- | --- | --- | --- | --- | --- | --- |
| O=P(O)(O)CO[C@H]1C[C@@H](n2cnc3c(O)ncnc32)C=C1I (racemic) | inactive | ≥ 10 | inactive | ≥ 10 | inactive | inactive | inactive |
| Nc1nc(O)c2ncn([C@H]3C=C(I)[C@@H](OCP(=O)(O)O)C3)c2n1 (racemic) | inactive | ≥ 10 | inactive | ≥ 10 | inactive | inactive | inactive |
| Nc1ncnc2c1ncn2[C@H]1C=C(I)[C@@H](OCP(=O)(O)O)C1 (racemic) | inactive | ≥ 10 | inactive | 5.9 | inactive | inactive | inactive |
| O=P(O)(O)CO[C@H]1C[C@@H](n2cnc3c(NC4CC4)ncnc32)C=C1I (racemic) | inactive | ≥ 10 | inactive | ≥ 10 | inactive | inactive | inactive |
| Nc1nc2c(ncn2[C@H]2C=C(F)[C@@H](OCP(=O)(O)O)C2)c(=O)[nH]1 (racemic) | inactive | ≥ 10 | inactive | ≥ 10 | inactive | inactive | inactive |
| Nc1ncnc2c1ncn2[C@H]1C=C(F)[C@@H](OCP(=O)(O)O)C1 (racemic) | inactive | ≥ 10 | inactive | 0.88 | inactive | inactive | inactive |
| C[C@H](Cn1cnc2c(N)ncnc21)OCP(=O)(O)O [TENOFOVIR ANHYDROUS] | – | ≥ 10 | – | 1.1 | – | – | – |
